Experimental data reported in ChEMBL document CHEMBL2086383, “Antitumor agents. 293. Nontoxic dimethyl-4,4'-dimethoxy-5,6,5',6'-dimethylenedioxybiphenyl-2,2'-dicarboxylate (DDB) analogues chemosensitize multidrug-resistant cancer cells to clinical anticancer drugs” (J Med Chem, 2012).
Active and inactive are the calls of the source. No cut-off for these calls is given here.

Assays:
Format in all cases: cell-based
[1] = system: A549; test: Antiproliferative activity against human A549 cells after 72 hrs by SRB assay; settings: Homo sapiens, A549, 72 h
In short: (§1)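 SRB assay. Cells at 3–5 × 10^3/well were exposed to a range of sample concentrations for 72 h. They were fixed in 50% TCA for 30 min, stained with 0.04% SRB for 30 min, and the dye was dissolved in 10 mM Tris base. Absorbance read at 515 nm. Medium was RPMI 1640 with 10% FBS at 37 °C, 5% CO2. KBvin cells were kept in 100 nM vincristine.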

[2] = system: DU-145; test: Antiproliferative activity against human DU145 cells after 72 hrs by SRB assay; settings: Homo sapiens, DU-145, 72 h; in short: as §1
[3] = system: KB; test: Antiproliferative activity against human KB cells after 72 hrs by SRB assay; settings: Homo sapiens, KB; in short: as §1
[4] = Antiproliferative activity against human multidrug-resistant KBVIN cells after 72 hrs by SRB assay; settings: Homo sapiens, KBVIN; in short: as §1
[5] = system: KBVIN; test: Inhibition of P-gp-mediated multidrug-resistance in human KBVIN cells assessed as […] of paclitaxel-induced cell survival rate at 10 uM after 72 hrs by SRB assay
[6] = system: NIH3T3; test: Inhibition of human P-gp-mediated multidrug-resistance in mouse NIH3T3 MDR cells assessed as potentiation of in paclitaxel-induced cytotoxic activity at 10 uM after 72 hrs by SRB assay; settings: human P-gp expressed in mouse cells
[7] = system: KBVIN; test: Inhibition of P-gp-mediated multidrug-resistance in human KBVIN cells assessed as fold decrease in paclitaxel IC50 for cytotoxic activity at 10 uM after 72 hrs by SRB assay relative to control
In short: (§2)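 KBvin cells were exposed to graded concentrations of anticancer drug (doxorubicin, paclitaxel or vincristine), alone or with 10 μM test compound, for 72 h. Growth was read by SRB assay. IC50 was found by log-linear interpolation. Reversal fold = IC50 (drug alone) / IC50 (drug + compound). Verapamil was the positive control. Each experiment was run at least three times.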

[8] = system: NIH3T3; test: Inhibition of human P-gp-mediated multidrug-resistance in mouse NIH3T3 MDR cells assessed as potentiation of in vincristine-induced cytotoxic activity at 10 uM after 72 hrs by SRB assay; settings: Mus musculus cells expressing human P-gp
[9] = system: KBVIN; test: Inhibition of P-gp-mediated multidrug-resistance in human KBVIN cells assessed as fold decrease in vincristine IC50 for cytotoxic activity at 10 uM after 72 hrs by SRB assay relative to control; in short: as §2
[10] = system: KBVIN; test: Inhibition of P-gp-mediated multidrug-resistance in human KBVIN cells assessed as fold decrease in doxorubicin IC50 for cytotoxic activity at 10 uM after 72 hrs by SRB assay relative to control; in short: as §2
[11] = target: ATP-dependent translocase ABCB1 (Homo sapiens, UniProt P08183); test: Inhibition of P-gp over expressed in human multidrug-resistant KBVIN cells assessed as intracellular accumulation of doxorubicin at 10uM after 3 hrs by fluorescence microplate reader analysis relative to control
In short: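 KBvin cells at 5 × 10^3/well were pretreated with compound for 1 h, then given doxorubicin (10 μM final) for 3 h. Cells were washed with ice-cold PBS and lysed in 1% SDS/PBS. Verapamil or CsA served as positive control.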

Chain of ATP-dependent translocase ABCB1 (P08183 whole entry): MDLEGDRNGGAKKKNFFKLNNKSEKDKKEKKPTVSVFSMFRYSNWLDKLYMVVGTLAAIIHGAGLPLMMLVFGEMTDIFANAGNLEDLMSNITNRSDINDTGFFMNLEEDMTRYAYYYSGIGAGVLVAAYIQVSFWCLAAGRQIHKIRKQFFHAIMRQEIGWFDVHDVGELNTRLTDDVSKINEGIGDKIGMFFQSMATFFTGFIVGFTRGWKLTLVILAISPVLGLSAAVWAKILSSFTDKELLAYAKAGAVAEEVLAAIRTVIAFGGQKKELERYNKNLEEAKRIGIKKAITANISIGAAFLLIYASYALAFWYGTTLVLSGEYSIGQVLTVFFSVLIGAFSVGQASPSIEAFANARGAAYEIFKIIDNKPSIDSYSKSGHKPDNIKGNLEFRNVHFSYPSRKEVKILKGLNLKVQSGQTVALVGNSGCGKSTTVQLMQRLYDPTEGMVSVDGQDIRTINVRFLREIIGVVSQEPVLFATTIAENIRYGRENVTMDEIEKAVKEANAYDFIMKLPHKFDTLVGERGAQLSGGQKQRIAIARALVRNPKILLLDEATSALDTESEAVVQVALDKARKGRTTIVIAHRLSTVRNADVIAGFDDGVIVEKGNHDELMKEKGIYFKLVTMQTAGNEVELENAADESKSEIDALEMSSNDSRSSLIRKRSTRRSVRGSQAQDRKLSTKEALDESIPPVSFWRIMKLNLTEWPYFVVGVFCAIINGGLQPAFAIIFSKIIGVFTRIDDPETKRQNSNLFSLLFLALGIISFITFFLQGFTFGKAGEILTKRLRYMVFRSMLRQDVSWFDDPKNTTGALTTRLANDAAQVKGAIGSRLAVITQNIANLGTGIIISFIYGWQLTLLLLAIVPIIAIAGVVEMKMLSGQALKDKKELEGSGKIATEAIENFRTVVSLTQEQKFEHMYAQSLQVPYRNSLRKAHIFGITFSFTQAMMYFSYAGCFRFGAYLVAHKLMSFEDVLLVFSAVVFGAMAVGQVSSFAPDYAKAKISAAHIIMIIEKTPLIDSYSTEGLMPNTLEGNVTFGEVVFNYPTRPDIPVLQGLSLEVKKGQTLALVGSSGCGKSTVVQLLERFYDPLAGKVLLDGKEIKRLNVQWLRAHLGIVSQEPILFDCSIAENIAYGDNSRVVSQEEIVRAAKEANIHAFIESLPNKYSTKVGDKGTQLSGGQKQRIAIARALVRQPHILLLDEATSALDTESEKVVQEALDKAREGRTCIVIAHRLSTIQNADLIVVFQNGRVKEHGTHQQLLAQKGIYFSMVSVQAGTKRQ

Row | SMILES | IC50 [1] [µM] | IC50 [2] [µM] | IC50 [3] [µM] | IC50 [4] [µM] | inhibition [5] | inhibition [6] | fold change (FC) [7] | inhibition [8] | fold change (FC) [9] | fold change (FC) [10] | fold change (FC) [11]
1 | COc1cc(COC(=O)c2ccc3c(c2)OCO3)c(-c2c(COC(=O)c3ccc4c(c3)OCO4)cc(OC)c3c2OCO3)c2c1OCO2 | > 100 | > 100 | > 100 | > 100 | inactive |  |  |  |  |  | 
2 | COc1cc(COC(=O)CC(C)C)c(-c2c(COC(=O)CC(C)C)cc(OC)c3c2OCO3)c2c1OCO2 | > 100 | > 100 | > 100 | > 100 |  | Active | 112 | Active | 79 | 6 | 1.2
3 | COc1cc(CO)c(-c2c(CO)cc(OC)c3c2OCO3)c2c1OCO2 | > 100 | > 100 | > 100 | > 100 | inactive |  |  |  |  |  | 
4 | COc1c2c(c3c(c1Br)c(=O)oc(=O)c1c(Br)c(OC)c4c(c13)OCO4)OCO2 | > 100 | > 100 | > 100 | > 100 | inactive |  |  |  |  |  | 
5 | COc1cc(COC(=O)c2ccc([N+](=O)[O-])cc2)c(-c2c(COC(=O)c3ccc([N+](=O)[O-])cc3)cc(OC)c3c2OCO3)c2c1OCO2 | > 100 | > 100 | > 100 | > 100 | inactive |  |  |  |  |  | 
6 | COc1cc(COC(=O)c2ccccc2)c(-c2c(COC(=O)c3ccccc3)cc(OC)c3c2OCO3)c2c1OCO2 | > 100 | > 100 | > 100 | > 100 |  | Active | 167 | Active | 101 | 9 | 1.2
7 | COc1cc(COC(=O)C2CCCCC2)c(-c2c(COC(=O)C3CCCCC3)cc(OC)c3c2OCO3)c2c1OCO2 | > 100 | > 100 | > 100 | > 100 |  | Active | 24 | Active | 239 | 30 | 1.2
8 | CCCCCCCCCCCC(=O)OCc1cc(OC)c2c(c1-c1c(COC(=O)CCCCCCCCCCC)cc(OC)c3c1OCO3)OCO2 | > 100 | > 100 | > 100 | > 100 | inactive |  |  |  |  |  | 
9 | COc1cc(COC(=O)C2CCCC2)c(-c2c(COC(=O)C3CCCC3)cc(OC)c3c2OCO3)c2c1OCO2 | > 100 | > 100 | > 100 | > 100 |  | Active | 20 | Active | 310 | 23 | 1.2
10 | COc1cc(COC(C)=O)c(-c2c(COC(C)=O)cc(OC)c3c2OCO3)c2c1OCO2 | > 100 | > 100 | > 100 | > 100 | inactive |  |  |  |  |  | 
11 | COc1ccc(C(=O)OCc2cc(OC)c3c(c2-c2c(COC(=O)c4ccc(OC)c(OC)c4)cc(OC)c4c2OCO4)OCO3)cc1OC | > 100 | > 100 | > 100 | > 100 |  | Active | 89 | Active | 202 | 21 | 1.2
12 | COc1c(Br)c(COC(=O)c2ccccc2)c(-c2c(COC(=O)c3ccccc3)c(Br)c(OC)c3c2OCO3)c2c1OCO2 | > 100 | > 100 | > 100 | > 100 |  |  |  |  |  |  | 
13 | COc1c(Br)c(CO)c(-c2c3c(c(OC)c(Br)c2C(=O)O)OCO3)c2c1OCO2 | > 100 | > 100 | > 100 | > 100 | inactive |  |  |  |  |  | 
14 | CCC(=O)OCc1cc(OC)c2c(c1-c1c(COC(=O)CC)cc(OC)c3c1OCO3)OCO2 | > 100 | > 100 | > 100 | > 100 |  | Active | 12 | Active | 31 | 4 | 1.2
15 | C/C=C/C=C/C(=O)OCc1cc(OC)c2c(c1-c1c(COC(=O)/C=C/C=C/C)cc(OC)c3c1OCO3)OCO2 | > 100 | > 100 | > 100 | > 100 |  | Active | 21 | Active | 54 | 3 | 1.2
16 | C/C=C/C(=O)OCc1cc(OC)c2c(c1-c1c(COC(=O)/C=C/C)cc(OC)c3c1OCO3)OCO2 | > 100 | > 100 | > 100 | > 100 |  | Active | 102 | Active | 230 | 4 | 1.2
17 | COc1cccc2c1C(=O)c1c(O)c3c(c(O)c1C2=O)C[C@@](O)(C(=O)CO)C[C@@H]3O[C@H]1C[C@H](N)[C@H](O)[C@H](C)O1 [DOXORUBICIN] |  |  |  |  |  |  |  |  |  |  | 1.2
18 | COc1cc(COC(=O)c2ccc(C)cc2)c(-c2c(COC(=O)c3ccc(C)cc3)cc(OC)c3c2OCO3)c2c1OCO2 | > 100 | > 100 | > 100 | > 100 |  | Active | 27 | Active | 51 | 11 | 1.2
19 | CCC(C)C(=O)OCc1cc(OC)c2c(c1-c1c(COC(=O)C(C)CC)cc(OC)c3c1OCO3)OCO2 (racemic) | > 100 | > 100 | > 100 | > 100 |  | Active | 26 | Active | 70 | 21 | 1.2
20 | COc1c(Br)c(C(=O)O)c(-c2c3c(c(OC)c(Br)c2C(=O)O)OCO3)c2c1OCO2 | > 100 | > 100 | > 100 | > 100 |  |  |  |  |  |  | 
21 | COc1cc(COC(=O)C(C)C)c(-c2c(COC(=O)C(C)C)cc(OC)c3c2OCO3)c2c1OCO2 | > 100 | > 100 | > 100 | > 100 |  | Active | 21 | Active | 61 | 7 | 1.2
22 | COc1ccc(C(=O)OCc2cc(OC)c3c(c2-c2c(COC(=O)c4ccc(OC)cc4)cc(OC)c4c2OCO4)OCO3)cc1 | > 100 | > 100 | > 100 | > 100 |  | Active | 27 | Active | 50 | 11 | 1.2
23 | CCCC(C)C(=O)OCc1cc(OC)c2c(c1-c1c(COC(=O)C(C)CCC)cc(OC)c3c1OCO3)OCO2 (racemic) | > 100 | > 100 | > 100 | > 100 |  | Active | 25 | Active | 53 | 31 | 1.2
24 | CCCC(=O)OCc1cc(OC)c2c(c1-c1c(COC(=O)CCC)cc(OC)c3c1OCO3)OCO2 | > 100 | > 100 | > 100 | > 100 |  | Active | 32 | Active | 50 | 4 | 1.2
25 | COc1cc(COC(=O)C=C(C)C)c(-c2c(COC(=O)C=C(C)C)cc(OC)c3c2OCO3)c2c1OCO2 | > 100 | > 100 | > 100 | > 100 |  | Active | 326 | Active | 560 | 7 | 1.2
26 | CCCCC(=O)OCc1cc(OC)c2c(c1-c1c(COC(=O)CCCC)cc(OC)c3c1OCO3)OCO2 | > 100 | > 100 | > 100 | > 100 |  | Active | 24 | Active | 161 | 9 | 1.2
